The target of one experiment is T1, Type-1 angiotensin II receptor B (Rattus norvegicus, UniProt P29089).
T1 sequence (P29089 whole entry): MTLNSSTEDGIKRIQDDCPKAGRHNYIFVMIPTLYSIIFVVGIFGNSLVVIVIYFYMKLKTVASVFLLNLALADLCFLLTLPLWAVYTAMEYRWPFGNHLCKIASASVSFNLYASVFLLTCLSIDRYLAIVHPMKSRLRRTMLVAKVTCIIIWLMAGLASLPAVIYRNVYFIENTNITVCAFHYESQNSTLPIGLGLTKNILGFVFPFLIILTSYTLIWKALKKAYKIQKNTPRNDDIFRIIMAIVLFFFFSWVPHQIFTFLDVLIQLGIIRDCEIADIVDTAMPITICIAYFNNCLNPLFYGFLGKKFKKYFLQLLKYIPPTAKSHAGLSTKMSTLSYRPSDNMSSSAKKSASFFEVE
In words: Displacement of [125I]-Sar1-Ile8-A II from rat adrenal Angiotensin-1 (AT-1) receptor.
Settings: not given
A general note: Loss of bound radioactivity is the signal in a displacement assay; it reports binding, not function.
Turning to `CCCCc1nc(C)n2nc(O)nc2c1Cc1ccc(-c2ccccc2-c2nn[nH]n2)cc1`, the affinity corresponds to a Ki of 30 nM.

Consider `CCCc1nc(COC)n2nc(O)nc2c1Cc1ccc(-c2ccccc2-c2nn[nH]n2)cc1`, for which the Ki – broadly, a measure of affinity in units of concentration, obtained from inhibition or displacement – came out at 92 nM.

`CCCc1nc(C)n2c(=O)n(CCO)nc2c1Cc1ccc(-c2ccccc2-c2nn[nH]n2)cc1` had a Ki of 6 nM.

`CCCc1nc(CC)n2nc(O)nc2c1Cc1ccc(-c2ccccc2-c2nn[nH]n2)cc1` registered a Ki of 225 nM.

Regarding `CCCc1nc(C)n2nc(N)nc2c1Cc1ccc(-c2ccccc2-c2nn[nH]n2)cc1`, the affinity corresponds to a Ki of 1 nM.

Consider `CCCc1nc(C)n2nc(S(=O)(=O)NC)nc2c1Cc1ccc(-c2ccccc2-c2nn[nH]n2)cc1`, for which the Ki was 139 nM.

Turning to `CCCc1nc(C)n2nc(C(=O)OCC)nc2c1Cc1ccc(-c2ccccc2-c2nn[nH]n2)cc1`, the Ki is 23 nM.

`CCCc1nc(C)n2c(O)nnc2c1Cc1ccc(NC(=O)c2ccccc2S(=O)(=O)O)cc1`: the affinity, expressed as Ki, was 41 nM.

The compound `CCCc1nc(COC)n2nc(C)nc2c1Cc1ccc(-c2ccccc2-c2nn[nH]n2)cc1` displayed a Ki of 111 nM.

As to `CCCc1nc(CO)n2nc(C)nc2c1Cc1ccc(-c2ccccc2-c2nn[nH]n2)cc1`, the inhibition constant (Ki) amounted to 27 nM.

In turn, `CCCc1nc(C)n2cnnc2c1Cc1ccc(-c2ccccc2-c2nn[nH]n2)cc1` displayed a Ki of 10 nM.

In turn, `CCCc1ncn2ncnc2c1Cc1ccc(-c2ccccc2-c2nn[nH]n2)cc1` registered a Ki of 50 nM.

Compound `CCCCc1nc(C)n2nc(O)nc2c1Cc1ccc(-c2ccccc2C(=O)O)cc1` registered an inhibitory constant (Ki) of 622 nM.

As to `CCCc1nc(C)n2c(S)nnc2c1Cc1ccc(-c2ccccc2-c2nn[nH]n2)cc1`, the Ki turned out to be 127 nM.

As to `CCCc1nc(C)n2nc(CC(=O)OCC)nc2c1Cc1ccc(-c2ccccc2-c2nn[nH]n2)cc1`, the affinity, expressed as Ki, was 9 nM.

`CCCc1nc(C)n2c(=O)n(CC(=O)OCC)nc2c1Cc1ccc(-c2ccccc2-c2nn[nH]n2)cc1` returned a Ki of 12 nM.

As for `CCCc1nc(C)n2nc(-c3ccccc3)nc2c1Cc1ccc(-c2ccccc2-c2nn[nH]n2)cc1`, the Ki came out at 175 nM.

Compound `CCCc1nc(CCC)n2nc(O)nc2c1Cc1ccc(-c2ccccc2-c2nn[nH]n2)cc1` came in with a Ki of 659 nM.

`CCCc1nc(C)n2nc(S(=O)(=O)N(C)C)nc2c1Cc1ccc(-c2ccccc2-c2nn[nH]n2)cc1` came in with a Ki of 185 nM.

The subject of a further experiment is Rattus norvegicus. Briefly: Change in mean arterial blood pressure in renal artery ligated hypertensive rats, orally dosed at 1 mg/kg. Format: functional. The note with it: route oral. In outline: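 Male CD Sprague-Dawley rats (250-270 g), left renal artery ligated under ketamine (100 mg/kg ip); catheterized for direct recording 2-3 days before test. Single oral gavage, 3-7 rats/group. MAP recorded before and for 16 h after dosing; value is maximal MAP decrease, mean ± SEM; decrease under 15 mmHg counted as no effect.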
`CCCCc1nc(C)n2nc(O)nc2c1Cc1ccc(-c2ccccc2-c2nn[nH]n2)cc1`: the “Change in blood pressure” value is -22.1 mmHg.

Take `CCCc1nc(COC)n2nc(O)nc2c1Cc1ccc(-c2ccccc2-c2nn[nH]n2)cc1`: the “Change in blood pressure” value is recorded as -18.5 mmHg.

As to `CCCc1nc(C)n2c(=O)n(CCO)nc2c1Cc1ccc(-c2ccccc2-c2nn[nH]n2)cc1`, the “Change in blood pressure” value was -25.6 mmHg.

Take `CCCc1nc(CC)n2nc(O)nc2c1Cc1ccc(-c2ccccc2-c2nn[nH]n2)cc1`: the “Change in blood pressure” value was -46.5 mmHg.

As for `CCCc1nc(C)n2nc(N)nc2c1Cc1ccc(-c2ccccc2-c2nn[nH]n2)cc1`, the “Change in blood pressure” value is listed as -33.4 mmHg.

For `CCCCc1nc(Cl)c(CO)n1Cc1ccc(-c2ccccc2-c2nnn[nH]2)cc1` [LOSARTAN], the “Change in blood pressure” value is -32.9 mmHg.

As to `CCCc1nc(C)n2nc(S(=O)(=O)NC)nc2c1Cc1ccc(-c2ccccc2-c2nn[nH]n2)cc1`, the “Change in blood pressure” value was -14.1 mmHg.

Consider `CCCc1nc(C)n2nc(C(=O)OCC)nc2c1Cc1ccc(-c2ccccc2-c2nn[nH]n2)cc1`, for which the “Change in blood pressure” value is given as -14.9 mmHg.

For `CCCc1nc(COC)n2nc(C)nc2c1Cc1ccc(-c2ccccc2-c2nn[nH]n2)cc1`, the “Change in blood pressure” value is listed as -21.8 mmHg.

For the compound `CCCc1nc(C)n2cnnc2c1Cc1ccc(-c2ccccc2-c2nn[nH]n2)cc1`, the “Change in blood pressure” value is reported as -24.2 mmHg.

Regarding `CCCc1nc(C)n2c(S)nnc2c1Cc1ccc(-c2ccccc2-c2nn[nH]n2)cc1`, the “Change in blood pressure” value was -22.4 mmHg.

Take `CCCc1nc(C)n2nc(CC(=O)OCC)nc2c1Cc1ccc(-c2ccccc2-c2nn[nH]n2)cc1`: the “Change in blood pressure” value is given as -18.1 mmHg.

Consider `CCCc1nc(C)n2c(=O)n(CC(=O)OCC)nc2c1Cc1ccc(-c2ccccc2-c2nn[nH]n2)cc1`, for which the “Change in blood pressure” value is -21.6 mmHg.

`CCCc1nc(C)n2nc(-c3ccccc3)nc2c1Cc1ccc(-c2ccccc2-c2nn[nH]n2)cc1`: the “Change in blood pressure” value is recorded as -13.3 mmHg.

As to `CCCc1nc(CCC)n2nc(O)nc2c1Cc1ccc(-c2ccccc2-c2nn[nH]n2)cc1`, the “Change in blood pressure” value is on record as -22.2 mmHg.

For a further experiment, the system named is Rattus norvegicus. In words: Change in systolic arterial blood pressure in renal artery ligated hypertensive rats, orally dosed at 10 mg/kg. Format: functional. The note with it: route oral. In outline: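 Conscious male CD Sprague-Dawley rats (250-270 g) with left renal artery ligated several days earlier under ketamine. Single oral gavage, 3-8 rats/group. Systolic pressure by indirect tail-cuff sphygmomanometry before and 3 h post-dose; change reported as SAP decrease at 3 h, mean ± SEM.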
Turning to `CCCc1nc(SC)n2c(O)nnc2c1Cc1ccc(-c2ccccc2-c2nn[nH]n2)cc1`, the “Change in blood pressure” value is recorded as -15.6 mmHg.

Take `CCCCc1nc(C)n2nc(O)nc2c1Cc1ccc(-c2ccccc2-c2nn[nH]n2)cc1`: the “Change in blood pressure” value is -91.5 mmHg.

In the case of `CCCc1nc(COC)n2nc(O)nc2c1Cc1ccc(-c2ccccc2-c2nn[nH]n2)cc1`, the “Change in blood pressure” value is given as -88.7 mmHg.

`CCCc1nc(C)n2c(=O)n(CCO)nc2c1Cc1ccc(-c2ccccc2-c2nn[nH]n2)cc1`: the “Change in blood pressure” value is given as -67.9 mmHg.

Consider `CCCc1nc(CC)n2nc(O)nc2c1Cc1ccc(-c2ccccc2-c2nn[nH]n2)cc1`, for which the “Change in blood pressure” value was -75.8 mmHg.

As for `CCCc1nc(C)n2nc(N)nc2c1Cc1ccc(-c2ccccc2-c2nn[nH]n2)cc1`, the “Change in blood pressure” value is -77.2 mmHg.

For the compound `CCCCc1nc(Cl)c(CO)n1Cc1ccc(-c2ccccc2-c2nnn[nH]2)cc1` [LOSARTAN], the “Change in blood pressure” value is -104.2 mmHg.

As for `CCCc1nc(C)n2nc(S(=O)(=O)NC)nc2c1Cc1ccc(-c2ccccc2-c2nn[nH]n2)cc1`, the “Change in blood pressure” value is on record as -37.2 mmHg.

For the compound `CCCc1nc(C)n2nc(C(=O)OCC)nc2c1Cc1ccc(-c2ccccc2-c2nn[nH]n2)cc1`, the “Change in blood pressure” value is recorded as -76.7 mmHg.

Regarding `CCCc1nc(C)n2c(O)nnc2c1Cc1ccc(NC(=O)c2ccccc2S(=O)(=O)O)cc1`, the “Change in blood pressure” value is given as -18.3 mmHg.

In the case of `CCCc1nc(COC)n2nc(C)nc2c1Cc1ccc(-c2ccccc2-c2nn[nH]n2)cc1`, the “Change in blood pressure” value is on record as -44.4 mmHg.

As for `CCCc1nc(CO)n2nc(C)nc2c1Cc1ccc(-c2ccccc2-c2nn[nH]n2)cc1`, the “Change in blood pressure” value is given as -21.4 mmHg.

Regarding `CCCc1nc(C)n2cnnc2c1Cc1ccc(-c2ccccc2-c2nn[nH]n2)cc1`, the “Change in blood pressure” value is given as -77.2 mmHg.

On to `CCCc1ncn2ncnc2c1Cc1ccc(-c2ccccc2-c2nn[nH]n2)cc1`, for which the “Change in blood pressure” value is listed as -20 mmHg.

On to `CCCCc1nc(C)n2nc(O)nc2c1Cc1ccc(-c2ccccc2C(=O)O)cc1`, for which the “Change in blood pressure” value was -23.5 mmHg.

Turning to `CCCc1nc(C)n2c(S)nnc2c1Cc1ccc(-c2ccccc2-c2nn[nH]n2)cc1`, the “Change in blood pressure” value is -90.2 mmHg.

With `CCCc1nc(C)n2nc(CC(=O)OCC)nc2c1Cc1ccc(-c2ccccc2-c2nn[nH]n2)cc1`, the “Change in blood pressure” value was -84 mmHg.

On to `CCCc1nc(C)n2c(=O)n(CC(=O)OCC)nc2c1Cc1ccc(-c2ccccc2-c2nn[nH]n2)cc1`, for which the “Change in blood pressure” value is listed as -71.7 mmHg.

`CCCc1nc(C)n2nc(-c3ccccc3)nc2c1Cc1ccc(-c2ccccc2-c2nn[nH]n2)cc1`: the “Change in blood pressure” value was -48.2 mmHg.

In the case of `CCCc1nc(CCC)n2nc(O)nc2c1Cc1ccc(-c2ccccc2-c2nn[nH]n2)cc1`, the “Change in blood pressure” value is -72.6 mmHg.

Take `CCCc1nc(C)n2nc(S(=O)(=O)N(C)C)nc2c1Cc1ccc(-c2ccccc2-c2nn[nH]n2)cc1`: the “Change in blood pressure” value is listed as -7.2 mmHg.

For the origin of these results see ChEMBL document CHEMBL1127592, “Synthesis and SAR studies of novel triazolopyrimidine derivatives as potent, orally active angiotensin II receptor antagonists” (J Med Chem, 1994).
